Measurements from ChEMBL document CHEMBL1152760, “Synthesis and bioevaluation of omega-N-amino analogs of B13” (Bioorg Med Chem, 2009).
Calls of active or inactive are those of the source. No cut-off for these calls is given here.

Tests used:
MCF7 [1] = assay: Increase in endogenous C16-ceramide level in human MCF7 cells at 10 uM after 2 hrs by LC/MS analysis relative to control; assay type: functional
How it was run: (§1)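 MCF7 cells treated with 10μM compound for 2 h. Endogenous ceramide species and sphingosine were measured in a Bligh & Dyer lipid extract and normalized to phospholipid phosphate (pmol/nmol Pi). Results are given as % of control, each dose in duplicate.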

MCF7 [2] = assay: Decrease in endogenous sphingosine level in human MCF7 cells at 10 uM after 2 hrs by LC/MS analysis relative to control; assay type: functional; design: scale not given: the % may be the effect or the level left; how it was run: as §1
[3] = biological target: T1, Acid ceramidase (Homo sapiens) (UniProt Q13510); assay: Inhibition of acid ceramidase in human MCF7 cell lysate at 50 uM by scintillation counting; assay type: cell-free
T1 sequence (whole entry): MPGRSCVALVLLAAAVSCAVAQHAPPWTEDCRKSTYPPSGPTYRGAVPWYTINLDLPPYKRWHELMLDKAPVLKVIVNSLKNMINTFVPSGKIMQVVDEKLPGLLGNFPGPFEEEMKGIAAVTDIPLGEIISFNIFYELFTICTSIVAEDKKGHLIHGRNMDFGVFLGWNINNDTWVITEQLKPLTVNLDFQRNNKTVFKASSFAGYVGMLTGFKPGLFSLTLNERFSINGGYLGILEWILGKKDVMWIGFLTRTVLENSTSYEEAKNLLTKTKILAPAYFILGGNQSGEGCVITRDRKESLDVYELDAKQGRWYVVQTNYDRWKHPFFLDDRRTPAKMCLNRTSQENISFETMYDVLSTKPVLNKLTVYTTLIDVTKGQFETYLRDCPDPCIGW
How it was run: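 MCF7 lysate prepared in pH 4.5 acetate buffer (5mM MgCl2, 1mM EDTA, 0.5% Triton X-100) served as the enzyme source. Substrate was [3H]C16-ceramide in Triton/cholate, dried down with compound from ethanol stock. The reaction was run at final pH about 4.2 and 37°C for 1 h, then stopped with Dole's reagent. Released [3H]palmitic acid was counted by scintillation. Duplicates, reported as % control.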

MCF7 [4] = assay: Cytotoxicity against human MCF7 cells after 48 hrs by MTT assay; assay type: functional, cell-based; conditions: for IC50: MCF7, 48 h
How it was run: (§2)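 MCF7 cells (RPMI 1640, 10% FBS) seeded at 5 × 10^3 per well and left overnight to attach. Compounds in DMSO (<0.1%) added at 0.78–100 μM for 48 h (or 72 h), then MTT read-out. Viability is Ad/Ac × 100 against untreated controls, with 5 replicates per dose and two independent experiments. IC50 is the concentration giving 50% growth inhibition.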

MCF7 [5] = assay: Increase in endogenous total ceramide level in human MCF7 cells at 10 uM after 2 hrs by LC/MS analysis relative to control; assay type: functional; how it was run: as §1
MCF7 [6] = assay: Increase in endogenous C14-ceramide level in human MCF7 cells at 10 uM after 2 hrs by LC/MS analysis relative to control; assay type: functional; how it was run: as §1
[7] = biological target: T1, Acid ceramidase (Homo sapiens); assay: Inhibition of acid ceramidase in human MCF7 cells at 10 uM after 2 hrs by scintillation counting; assay type: cell-based
How it was run: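 MCF7 cells were treated with 10μM compound for 2 h, scraped and lysed in acidic buffer. Acid ceramidase activity in the lysate was assayed with [3H]C16-ceramide at pH about 4.2, 37°C for 1 h, counting released [3H]palmitic acid. Duplicates, reported as % control.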

MCF7 [8] = assay: Increase in endogenous C18-ceramide level in human MCF7 cells at 10 uM after 2 hrs by LC/MS analysis relative to control; assay type: functional; how it was run: as §1
MCF7 [9] = assay: Induction of lysosomal destabilization in human MCF7 cells assessed as reduction in stability at 10 uM after 1 to 5 hrs by FACS; assay type: functional
How it was run: (§3)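 MCF7 cells seeded at 5 × 10^5 per well overnight, then moved to fresh 2% FBS medium with compound in DMSO or DMSO alone at 37°C for 1 and 5 h. 200nM LysoTracker Red was added for 30 min, and cells were trypsinized, washed and analysed by FACS (564–606nm, ≥10,000 events). A fall in fluorescence indicates a rise in lysosomal pH. Triplicates, reported as % control.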

MCF7 [10] = assay: Increase in endogenous C24:1-ceramide level in human MCF7 cells at 10 uM after 2 hrs by LC/MS analysis relative to control; assay type: functional; how it was run: as §1
MCF7 [11] = assay: Increase in endogenous C24-ceramide level in human MCF7 cells at 10 uM after 2 hrs by LC/MS analysis relative to control; assay type: functional; how it was run: as §1
MCF7 [12] = assay: Increase in endogenous sphingosine level in human MCF7 cells at 10 uM after 2 hrs by LC/MS analysis relative to control; assay type: functional; how it was run: as §1
MCF7 [13] = assay: Induction of lysosomal destabilization in human MCF7 cells assessed as reduction in stability at 10 uM after 5 hrs by FACS; assay type: functional, cell-based; how it was run: as §3
MCF7 [14] = assay: Induction of apoptosis in human MCF7 cells assessed as increase in caspase 3/7 activity after 24 hrs; assay type: functional, cell-based
How it was run: (§4)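 MCF7 cells seeded at 5 × 10^3 per well overnight, then given vehicle or compound at the indicated concentrations. After 8 h and 24 h, caspase 3/7 activity was measured with the Apo-ONE homogeneous kit (fluorescence, ex 485/em 520 nm). Data are mean ±SD.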

MCF7 [15] = assay: Induction of lysosomal destabilization in human MCF7 cells assessed as reduction in stability at 10 uM after 1 hr by FACS; assay type: functional; design: scale not given: the % may be the effect or the level left; how it was run: as §3
MCF7 [16] = assay: Induction of apoptosis in human MCF7 cells assessed as increase in caspase 3/7 activity at 10 uM after 24 hrs; assay type: functional; how it was run: as §4
MCF7 [17] = assay: Cytotoxicity against human MCF7 cells after 72 hrs by MTT assay; assay type: functional, cell-based; conditions: MCF7, 72 h; how it was run: as §2
MCF7 [18] = assay: Induction of apoptosis in human MCF7 cells at 5 uM after 24 hrs; assay type: functional, cell-based; conditions: MCF7, 24 h

## O=C(CCCCCCCCCCCN1CCOCC1)N[C@H](CO)[C@H](O)c1ccc([N+](=O)[O-])cc1
MCF7 [1]
  Activity: 120%
MCF7 [2]
  Activity: 50%
[3]
  inhibition: 5%
MCF7 [4]
  Activity: Dose-dependent effect
  IC50: 49.9 µM
MCF7 [5]
  Activity: 98%
MCF7 [6]
  Activity: 200%

## CCCCCCCCNCCCCCC(=O)N[C@H](CO)[C@H](O)c1ccc([N+](=O)[O-])cc1
MCF7 [1]
  Activity: 120%
MCF7 [2]
  Activity: 50%
[3]
  inhibition: 5%
MCF7 [4]
  Activity: Dose-dependent effect
  IC50: 12.1 µM
MCF7 [5]
  Activity: 98%
MCF7 [6]
  Activity: 200%

## CCCCCCCCCCCCCC(=O)N[C@H](CO)[C@H](O)c1ccc([N+](=O)[O-])cc1
[7]
  Activity: inactive
MCF7 [1]
  Activity: 135%
MCF7 [8]
  Activity: 135%
MCF7 [9]
  Activity: inactive
[3]
  inhibition: 90%
MCF7 [4]
  Activity: Dose-dependent effect
  IC50: 19.6 µM
MCF7 [10]
  Activity: 135%
MCF7 [11]
  Activity: 135%
MCF7 [6]
  Activity: 135%
MCF7 [12]
  Activity: 140%

## CN(C)CCCCCCCCCCCC(=O)N[C@H](CO)[C@H](O)c1ccc([N+](=O)[O-])cc1
MCF7 [13]
  Activity: inactive
[7]
  inhibition: 65%
MCF7 [14]
  Activity: Dose-dependent effect
MCF7 [1]
  Activity: 143%
MCF7 [2]
  Activity: 50%
MCF7 [15]
  Activity: 10%
[3]
  inhibition: 55%
MCF7 [16]
  Activity: 175%
MCF7 [4]
  Activity: Dose-dependent effect
  IC50: 10.2 µM
MCF7 [17]
  IC50: 7.2 µM
MCF7 [6]
  Activity: 300%

## CCCCCCCCCCCCCCN[C@H](CO)[C@H](O)c1ccc([N+](=O)[O-])cc1.Cl
MCF7 [18]
  IC50: 5 µM
[7]
  inhibition: 35%
MCF7 [1]
  Activity: 200%
MCF7 [8]
  Activity: 160%
MCF7 [9]
  Activity: 90%
MCF7 [2]
  Activity: 30%
MCF7 [4]
  Activity: Dose-dependent effect
  IC50: 4.29 µM
MCF7 [6]
  Activity: 220%

## CNCCCCCCCCCCCC(=O)N[C@H](CO)[C@H](O)c1ccc([N+](=O)[O-])cc1
MCF7 [1]
  Activity: 120%
MCF7 [2]
  Activity: 50%
MCF7 [4]
  Activity: Dose-dependent effect
  IC50: 15.5 µM
MCF7 [5]
  Activity: 98%
MCF7 [6]
  Activity: 200%

## NCCCCCCCCCCCC(=O)N[C@H](CO)[C@H](O)c1ccc([N+](=O)[O-])cc1
MCF7 [1]
  Activity: 120%
MCF7 [2]
  Activity: 50%
MCF7 [4]
  Activity: Dose-dependent effect
  IC50: 6.43 µM
MCF7 [5]
  Activity: 98%
MCF7 [6]
  Activity: 200%

## O=C(CCCCCCCCCCCn1ccnc1)N[C@H](CO)[C@H](O)c1ccc([N+](=O)[O-])cc1
MCF7 [1]
  Activity: 120%
MCF7 [2]
  Activity: 50%
MCF7 [4]
  Activity: Dose-dependent effect
  IC50: 14.8 µM
MCF7 [5]
  Activity: 98%
MCF7 [6]
  Activity: 200%
